Key:
Neprilysin [1] = molecular target: T1, Neprilysin (Rattus norvegicus, UniProt P07861); test: The compound was tested in vitro for its inhibitory activity against Enkephalinase enzyme
T1 sequence (P07861 whole entry): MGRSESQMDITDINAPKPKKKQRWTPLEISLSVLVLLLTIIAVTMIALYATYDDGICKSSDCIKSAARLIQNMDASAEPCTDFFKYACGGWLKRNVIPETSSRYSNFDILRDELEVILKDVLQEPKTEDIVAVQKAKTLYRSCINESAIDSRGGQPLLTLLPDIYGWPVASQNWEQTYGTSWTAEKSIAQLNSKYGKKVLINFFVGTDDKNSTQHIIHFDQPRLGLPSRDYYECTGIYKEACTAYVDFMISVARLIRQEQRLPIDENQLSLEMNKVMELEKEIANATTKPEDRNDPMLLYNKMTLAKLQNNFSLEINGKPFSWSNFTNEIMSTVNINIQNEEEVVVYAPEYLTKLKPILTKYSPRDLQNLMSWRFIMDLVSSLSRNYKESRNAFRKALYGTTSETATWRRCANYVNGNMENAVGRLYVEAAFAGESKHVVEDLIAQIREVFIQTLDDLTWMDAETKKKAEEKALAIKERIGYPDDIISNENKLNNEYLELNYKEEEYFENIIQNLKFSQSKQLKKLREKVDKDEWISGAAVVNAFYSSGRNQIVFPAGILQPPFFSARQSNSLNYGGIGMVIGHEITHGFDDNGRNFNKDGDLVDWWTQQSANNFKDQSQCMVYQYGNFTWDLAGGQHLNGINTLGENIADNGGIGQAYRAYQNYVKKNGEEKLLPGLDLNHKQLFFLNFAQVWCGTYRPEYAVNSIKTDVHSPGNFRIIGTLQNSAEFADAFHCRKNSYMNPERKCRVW
Outline: (§1)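 Rat striatal membranes (male Std:Wistar) were solubilized with 1% Triton X-100 in 50 mM Tris-HCl pH 7.7 and fractionated on DEAE-cellulose; the enkephalin dipeptidylcarboxypeptidase fraction served as enzyme. IC50 by log-probit from 3–4 concentrations, run 2–3 times.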

[2] = molecular target: T2, Angiotensin-converting enzyme (Oryctolagus cuniculus, UniProt P12822); test: In vitro inhibitory activity against Angiotensin I converting enzyme from rabbit lung
T2 sequence (P12822 whole entry): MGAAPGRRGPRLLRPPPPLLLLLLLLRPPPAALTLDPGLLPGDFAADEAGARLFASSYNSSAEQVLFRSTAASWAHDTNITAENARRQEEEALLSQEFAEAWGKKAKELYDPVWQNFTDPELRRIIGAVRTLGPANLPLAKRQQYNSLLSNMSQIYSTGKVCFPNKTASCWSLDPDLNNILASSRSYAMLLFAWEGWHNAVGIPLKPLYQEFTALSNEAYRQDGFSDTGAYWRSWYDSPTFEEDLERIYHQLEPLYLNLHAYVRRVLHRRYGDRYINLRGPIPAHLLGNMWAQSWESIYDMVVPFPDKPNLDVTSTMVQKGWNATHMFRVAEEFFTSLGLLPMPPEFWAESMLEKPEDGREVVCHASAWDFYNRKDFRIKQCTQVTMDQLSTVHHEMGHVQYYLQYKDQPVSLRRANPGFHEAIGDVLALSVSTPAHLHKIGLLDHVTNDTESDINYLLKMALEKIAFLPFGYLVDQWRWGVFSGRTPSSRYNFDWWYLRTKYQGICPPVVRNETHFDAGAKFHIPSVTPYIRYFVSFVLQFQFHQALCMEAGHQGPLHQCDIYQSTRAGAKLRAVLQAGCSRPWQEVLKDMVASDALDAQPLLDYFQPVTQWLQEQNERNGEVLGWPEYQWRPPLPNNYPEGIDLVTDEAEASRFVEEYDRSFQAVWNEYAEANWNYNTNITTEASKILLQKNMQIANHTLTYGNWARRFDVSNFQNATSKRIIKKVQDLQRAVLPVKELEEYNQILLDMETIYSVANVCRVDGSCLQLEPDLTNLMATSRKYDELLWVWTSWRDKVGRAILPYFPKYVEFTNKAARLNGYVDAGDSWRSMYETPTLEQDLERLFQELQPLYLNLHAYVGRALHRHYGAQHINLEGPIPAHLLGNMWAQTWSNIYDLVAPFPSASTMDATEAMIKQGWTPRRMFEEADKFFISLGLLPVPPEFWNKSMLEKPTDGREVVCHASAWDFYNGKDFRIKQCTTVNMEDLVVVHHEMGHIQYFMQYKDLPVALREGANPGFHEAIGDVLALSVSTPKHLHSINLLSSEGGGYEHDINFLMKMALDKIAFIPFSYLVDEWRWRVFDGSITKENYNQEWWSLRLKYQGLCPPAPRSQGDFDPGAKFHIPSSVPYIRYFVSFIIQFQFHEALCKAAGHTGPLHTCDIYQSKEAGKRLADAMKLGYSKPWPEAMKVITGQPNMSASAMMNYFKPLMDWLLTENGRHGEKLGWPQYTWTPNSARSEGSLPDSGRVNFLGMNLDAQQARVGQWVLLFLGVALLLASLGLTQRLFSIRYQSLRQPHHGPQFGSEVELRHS
Outline: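 Enzyme source was rabbit lung ACE. The inhibition procedure followed an earlier published method.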

Neprilysin [3] = molecular target: T1, Neprilysin; test: In vitro inhibitory activity against enkephalinase enzyme from rat.
Outline: as §1, with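 “enzyme. […] Reaction was stopped with 0.2 N HCl, products separated on Porapak Q, and [3H]Tyr-Gly-Gly measured.” for “enzyme.”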

[4] = molecular target: T2, Angiotensin-converting enzyme; test: In vitro inhibitory activity against angiotensin I converting enzyme (ACE) from rabbit lung
Mus musculus [5] = test: The compound was tested for administrating the compound intracisternally; type: functional
Outline: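 Female ddY mice (18–22 g) received 10 µL aqueous solution intracisternally 1 min before ip phenylbenzoquinone (0.03% in 5% aqueous EtOH, 10 mL/kg). Writhes were counted for 15 min starting 5 min after phenylbenzoquinone. Mice with behavioural change after injection were excluded. More than 50% reduction versus vehicle control counted as effective; ED50 given with 95% confidence limits.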

Mus musculus [6] = test: The compound was tested for administrating the compound intravenously; type: functional; settings: iv
Outline: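 Female ddY mice (18–22 g) were dosed iv 5 min before ip phenylbenzoquinone (0.03% in 5% aqueous EtOH, 10 mL/kg). Writhes were counted for 15 min starting 5 min after phenylbenzoquinone. More than 50% reduction versus vehicle control counted as effective; ED50 given with 95% confidence limits.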

Structure (SMILES)	IC50 (Neprilysin [3])	further results
O=C(Nc1ccc(S(=O)(=O)O)cc1)C(CS)Cc1ccc([N+](=O)[O-])cc1 (stereo unspecified)		IC50 (Neprilysin [1]): 14 nM
O=C(Nc1cccc(S(=O)(=O)O)c1)C(CS)Cc1ccccc1 (stereo unspecified)	0.27 nM	IC50 [2]: 290 µM
CC(C)CC(CS)C(=O)NCCS(=O)(=O)O (stereo unspecified)		IC50 (Neprilysin [1]): 5.2 nM
O=C(Nc1ccc(S(=O)(=O)O)cc1)C(CS)Cc1ccccc1 (stereo unspecified)	1.7 nM	IC50 [2]: 210 µM
O=C(Nc1ccc(S(=O)(=O)O)cc1)C(CS)Cc1ccc(C(F)(F)F)cc1 (stereo unspecified)	150 nM	
O=C(Nc1ccc(S(=O)(=O)O)cc1)C(CS)Cc1cccc2ccccc12 (stereo unspecified)	34 nM	
O=C(C(CS)Cc1ccccc1)N(CCS(=O)(=O)O)C1CC1 (stereo unspecified)	4200 nM	
Cc1ccc(CC(CS)C(=O)NCCS(=O)(=O)O)cc1 (stereo unspecified)	3.1 nM	
CN(C)c1ccc(CC(CS)C(=O)Nc2ccc(S(=O)(=O)O)cc2)cc1 (stereo unspecified)	14 nM	
COc1ccc(CC(CS)C(=O)Nc2ccc(S(=O)(=O)O)cc2)cc1 (stereo unspecified)	3.2 nM	
Cc1ccc(CC(CS)C(=O)Nc2cccc(S(=O)(=O)O)c2)cc1 (stereo unspecified)	2.5 nM	
O=C(NCCCS(=O)(=O)O)C(CS)Cc1ccccc1 (stereo unspecified)	5.4 nM	
O=C(Nc1ccc(S(=O)(=O)O)c2ccccc12)C(CS)Cc1ccccc1 (stereo unspecified)		IC50 [4]: 37 µM; IC50 (Neprilysin [1]): 7.4 nM
O=C(NCCS(=O)(=O)O)C(CS)Cc1cccc2ccccc12 (stereo unspecified)	8.4 nM	
O=C(Nc1ccccc1S(=O)(=O)O)C(CS)Cc1ccccc1 (stereo unspecified)	140 nM	
O=C(NCCS(=O)(=O)[O-])[C@H](CS)Cc1ccccc1.[Na+]	4.4 nM	IC50 [2]: 740 µM; ED50 (Mus musculus [5]): 17.7 µg mouse-1; ED50 (Mus musculus [6]): 43.3 mg/kg
O=C(Nc1ccc(S(=O)(=O)O)cc1)C(CS)CCCc1ccccc1 (stereo unspecified)	110 nM	
O=C(Nc1ccc(S(=O)(=O)O)cc1)C(CS)Cc1noc2ccccc12 (stereo unspecified)	12 nM	
O=C(NCc1ccc(S(=O)(=O)O)cc1)C(CS)Cc1ccccc1 (stereo unspecified)	11 nM	

Structure (SMILES)	IC50 (Neprilysin [3])	further results
O=C(NCCS(=O)(=O)[O-])[C@@H](CS)Cc1ccccc1.[Na+]	0.82 nM	IC50 [2]: 430 µM; ED50 (Mus musculus [5]): 11.8 µg mouse-1; ED50 (Mus musculus [6]): 8.5 mg/kg
O=C(NCCS(=O)(=O)[O-])C(CS)Cc1ccccc1.[Na+] (stereo unspecified)	1.5 nM	IC50 [2]: 720 µM; ED50 (Mus musculus [5]): 20 µg mouse-1; ED50 (Mus musculus [6]): 18 mg/kg
O=C(Nc1ccc(S(=O)(=O)O)cc1)C(CS)Cc1cccnc1 (stereo unspecified)	33 nM	
O=C(NCS(=O)(=O)O)C(CS)Cc1ccccc1 (stereo unspecified)	2.2 nM	IC50 [2]: 12 µM
O=C(NCCS(=O)(=O)O)C(CS)CCCc1ccccc1 (stereo unspecified)	11 nM	
CN(CCS(=O)(=O)O)C(=O)C(CS)Cc1ccccc1 (stereo unspecified)	490 nM	
O=C(Nc1ccc(S(=O)(=O)O)cc1)C(CS)Cc1ccc(F)cc1 (stereo unspecified)	5 nM	
CC(C)CC(NC(=O)C(CS)Cc1ccccc1)S(=O)(=O)O (stereo unspecified)	250 nM	
CC(C)CC(CS)C(=O)Nc1cccc(S(=O)(=O)O)c1 (stereo unspecified)	2.4 nM	
CC(NC(=O)C(CS)Cc1ccccc1)S(=O)(=O)O (stereo unspecified)	31 nM	
COc1ccc(CC(CS)C(=O)NCCS(=O)(=O)O)cc1 (stereo unspecified)	4.4 nM	
CC(C)CC(CS)C(=O)Nc1ccc(S(=O)(=O)O)cc1 (stereo unspecified)	0.9 nM	
CN(C)c1ccc(CC(CS)C(=O)NCCS(=O)(=O)O)cc1 (stereo unspecified)	37 nM	
O=C(NCCS(=O)(=O)O)C(CS)Cc1ccc([N+](=O)[O-])cc1 (stereo unspecified)		IC50 (Neprilysin [1]): 17 nM
O=C(Nc1ccc(S(=O)(=O)O)cc1)C(CS)Cc1ccc(-c2ccccc2)cc1 (stereo unspecified)	52 nM	
Cc1ccc(CC(CS)C(=O)Nc2ccc(S(=O)(=O)O)cc2)cc1 (stereo unspecified)	1.1 nM	
O=C(NCCS(=O)(=O)O)C(CS)Cc1ccc(F)cc1 (stereo unspecified)	3.5 nM	
O=C(O)CNC(=O)C(CS)Cc1ccccc1 (stereo unspecified) [THIORPHAN]		ED50 (Mus musculus [5]): 17 µg mouse-1; ED50 (Mus musculus [6]): 72 mg/kg

Source: ChEMBL document CHEMBL1126159, “A novel class of enkephalinase inhibitors containing a C-terminal sulfo group” (J Med Chem, 1992)
